The values below come from ChEMBL document CHEMBL1687813 (Antimicrob Agents Chemother, 2010).

For test [1], the system named is Mycolicibacterium smegmatis. The test can be described thus: Antimicrobial activity against Mycobacterium smegmatis mc27092 harboring Mycobacterium tuberculosis H37Ra attBL5:::Ptc::pzaAMsmeg after 11 days by broth microdilution method at pH 6.8. The test is classed as functional. The conditions noted are these: mc27092, 264 h. In outline: (§1)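 Tubercle bacilli were diluted to 10^6 CFU/ml in supplemented 7H9 containing graded PZA or 5-Cl PZA, at pH 6.0 or neutral pH 6.8. Cultures were incubated 11 days at 37°C. The MIC is the lowest concentration blocking visible growth. Integrated amidase constructs were induced with 50 ng/ml anhydrotetracycline.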
On the technique in general: Broth dilution looks for growth in wells or tubes with falling amounts of substance.

Test [2] concerns Mycolicibacterium smegmatis. Description: Antimicrobial activity against Mycobacterium smegmatis mc27093 harboring Mycobacterium tuberculosis H37Ra attBL5:::Ptc::pzaA from Mycobacterium tuberculosis after 11 days by broth microdilution method at pH 6. The test is classed as functional. The conditions noted are these: mc27093, 264 h. In outline: as §1
Test [3] deals with Mycolicibacterium smegmatis. The test can be described thus: Antimicrobial activity against Mycobacterium smegmatis mc27092 harboring Mycobacterium tuberculosis H37Ra attBL5:::Ptc::pzaAMsmeg after 48 hrs by broth microdilution method at pH 6. It is filed as functional. The conditions noted are these: mc27092, 48 h.
In test [4] the test system is Mycobacterium tuberculosis variant bovis BCG. Description: Antimicrobial activity against Mycobacterium bovis BCG Pasteur after 11 days by broth microdilution method at pH 6. It is filed as functional. The following applies: 264 h. In outline:
as §1

The target in test [5] is T1, PYRAZINAMIDASE/NICOTINAMIDAS PNCA (PZase) (Mycobacterium bovis) (UniProt Q93SP7).
T1 sequence (whole entry): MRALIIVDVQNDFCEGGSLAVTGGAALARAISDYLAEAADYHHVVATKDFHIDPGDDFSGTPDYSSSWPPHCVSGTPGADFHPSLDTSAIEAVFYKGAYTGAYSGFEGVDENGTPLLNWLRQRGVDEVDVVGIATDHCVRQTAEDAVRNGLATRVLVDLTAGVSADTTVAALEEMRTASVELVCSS
The test can be described thus: Activity of pyrazinamidase in Mycobacterium bovis BCG Pasteur assessed as compound turnover per ml of microbial cells after 30 mins by calorimetric analysis. The following applies: Mycobacterium tuberculosis variant bovis BCG. In outline:
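Whole-cell colorimetric amidase assay: log-phase cells were pelleted and resuspended in sterile water with 0.05% tyloxapol. Substrate (PZA or 5-Cl PZA) was added to 2 mM at 37°C with shaking and sampled at intervals. Clarified aliquots received ferrous ammonium sulfate (20 mM final), stood 30 min at 4°C, were re-spun, and were read at OD468. Extinction coefficients were 0.68 (PA) and 0.47 (5-Cl PA) per mM. Activity is nmol/min per ml of cells (OD600).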

In test [6] the test system is Mycobacterium tuberculosis variant bovis BCG. The test can be described thus: Antimicrobial activity against Mycobacterium bovis BCG Pasteur after 11 days by broth microdilution method at pH 6.8. It is filed as functional. The following applies: 264 h. The procedure, abridged:
as §1

Test [7] deals with Mycolicibacterium smegmatis. The test can be described thus: Antimicrobial activity against Mycobacterium smegmatis mc27093 harboring Mycobacterium tuberculosis H37Ra attBL5:::Ptc::pzaA from Mycobacterium tuberculosis after 11 days by broth microdilution method at pH 6.8. It is filed as functional. The conditions noted are these: mc27093, 264 h. The procedure, abridged: as §1

≈ marks a conversion by molar mass, not a printed value.

What is called MIC is the smallest concentration in the dilution series that meets the test's criterion for growth inhibition. For `NC(=O)c1cnc(Cl)cn1`, the minimum inhibitory concentration (MIC) worked out at 12.5 µg/mL (≈ 79.3 µM) in test [1]; 200 µg/mL (≈ 1270 µM) in test [2]; 25 µg/mL (≈ 159 µM) in test [3]; 25 µg/mL (≈ 159 µM) in test [4]; 100 µg/mL (≈ 635 µM) in test [6]; 12.5 µg/mL (≈ 79.3 µM) in test [7]. Moreover, the Activity in test [5] turned out to be 0.11 nmol/min.
On to `NC(=O)c1cnccn1` [PYRAZINAMIDE], for which the MIC was more than 1000 µg/mL in test [1]; 12.5 µg/mL (≈ 102 µM) in test [2]; 62.5 µg/mL (≈ 508 µM) in test [3]; 50 µg/mL (≈ 406 µM) in test [4]; 25 µg/mL (≈ 203 µM) in test [6]; 12.5 µg/mL (≈ 102 µM) in test [7]. Besides, the Activity in test [5] is 0.015 nmol/min.
